From PubChem
Shown are actives, neighbours in structure and some others; about 3.5% of the full set was active somewhere.
MrgX1 agonist: human MrgX1 receptor agonism, primary screen | MrgX1-HEK293 cells, Fluo-4 calcium fluorescence, agonist mode; stronger effect = higher value | 310,000 compounds, 0.44% hits | B-score at 10 µM;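 active = calcium response B-score plate-corrected fluorescence ratio at least 3 library SD, with starting fluorescence B-score inside 5 SD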
Target sequence (Q96LB2 whole entry, looked up): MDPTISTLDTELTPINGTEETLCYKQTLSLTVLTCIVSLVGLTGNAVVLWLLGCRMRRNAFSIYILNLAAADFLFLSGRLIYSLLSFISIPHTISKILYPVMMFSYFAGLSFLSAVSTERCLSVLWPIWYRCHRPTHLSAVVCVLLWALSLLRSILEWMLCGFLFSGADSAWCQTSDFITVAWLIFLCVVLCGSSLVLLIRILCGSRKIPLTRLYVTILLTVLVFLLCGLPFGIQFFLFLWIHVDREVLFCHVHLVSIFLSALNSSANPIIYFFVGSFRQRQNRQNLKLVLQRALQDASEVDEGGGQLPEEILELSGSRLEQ
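System: HEK293 cells stably expressing human MrgX1 receptor; Dosing: test compound in the initial addition of three; Schedule: overnight plating, then 30 min 37 °C plus 30 min room-temperature dye loading; Detection: kinetic calcium dye fluorescence, Fluo-4 NW; Controls: per-plate positive and negative controls for Z′ factor.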
RGS4 pot: RGS4 potentiation or activation | HEK293 M3R/inducible RGS4, carbachol calcium flux Fluo4; stronger effect = lower value | 310,000 compounds, 0.92% hits | B-score at 10 µM | AID 463111;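 active = B-score of the integrated calcium signal more than 4 SD below the library mean, with starting fluorescence not abnormally high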;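 note: negative B-score means reduced calcium response which marks RGS4 activation or potentiation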
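Reagent: ECmax carbachol challenge; Test system: M3R-expressing HEK293 line, RGS4 induced by doxycycline; Schedule: overnight RGS4 induction, 30 min dye load 37 °C, 20 min compound RT; Detection: calcium dye Fluo4 fluorescence; Read-out: Agonist-evoked peak-minus-minimum fluorescence over baseline, integrated ratio, B score.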
MrgX1 antagonist: antagonists of human MrgX1 receptor. B-score at 10 µM. 310,000 compounds, 1.3% hits. AID 588676. MRGX1-HEK293 calcium flux, Fluo-4, BAM8-22 antagonism; stronger effect = lower value. Q96LB2;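 active = calcium-response B-score plate-corrected more than 3 library SD below zero, starting fluorescence within 5 deviations, no agonist response on first addition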;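 note: peak minus trough fluorescence over baseline after final BAM8-22 challenge near maximal dose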
MrgX1 PAM: allosterically activates human MrgX1 receptor signaling | Q96LB2 | B-score at 10 µM | AID 588675 | MrgX1-HEK293, Fluo-4 calcium flux, FDSS; stronger effect = higher value | 310,000 compounds, 0.63% hits;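 active = plate-corrected calcium response at least 3 library SD above typical, normal starting fluorescence, not activating the receptor alone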;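 note: compound read alongside a low EC10 to EC30 dose of BAM8-22 agonist; peak minus trough fluorescence over baseline measured at the second addition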
RGS4 inh: inhibitors of human RGS4. P49798. HEK293 M3R/RGS4 inducible, Fluo-4 calcium flux; stronger effect = higher value; triggered by carbachol at its EC20. B-score at 10 µM. AID 463165. 310,000 compounds, 0.45% hits;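 active = B-score, a plate-corrected calcium signal, over three deviations above library mean, with baseline fluorescence within five deviations of library mean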;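 note: RGS4 expression induced by doxycycline in cells with stable M3 receptor; B-score is computed from the integrated fluorescence ratio over baseline after carbachol; higher B-score means a larger calcium signal and so more RGS4 inhibition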
Target sequence (P49798 whole entry, looked up): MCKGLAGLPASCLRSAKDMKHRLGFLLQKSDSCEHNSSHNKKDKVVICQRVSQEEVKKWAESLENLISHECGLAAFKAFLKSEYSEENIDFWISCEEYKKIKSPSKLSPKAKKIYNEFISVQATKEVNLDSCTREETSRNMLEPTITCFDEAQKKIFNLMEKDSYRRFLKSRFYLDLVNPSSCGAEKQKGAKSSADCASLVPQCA
MrgX1 ant reconf: human MrgX1 receptor antagonism, re-confirmation screen; shares compounds with MrgX1 antagonist; MrgX1-HEK293, BAM8-22 calcium flux, Fluo-4; stronger effect = lower value; remaining BAM8-22 calcium response % of control (stronger effect = lower value), % at 10 µM; 2,300 compounds, 19% hits; AID 602420;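 active = remaining agonist calcium response no higher than 100% minus 3 SD of agonist-only control wells, with starting fluorescence near control levels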;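 note: agonist BAM8-22 given at a near maximal EC90 to ECmax level; peak minus minimum fluorescence divided by baseline after agonist addition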
HEK293 Ca flux: MrgX1 antagonist counter-screen hit in parental HEK293 cells; Fluo-4 calcium fluorescence, FDSS; shares compounds with MrgX1 antagonist; fluorescence ratio F(max-min)/F0 at 10 µM; 4,000 compounds, 2% hits;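 active = duplicate-averaged calcium fluorescence ratio at least three times the standard deviation of buffer wells, a nonspecific response in parental cells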
HEK293 Ca counter: activity in parental HEK293 cells without MrgX1 | shares compounds with MrgX1 antagonist | fluorescence ratio F(max-min)/F0 at 10 µM | parental HEK293 calcium flux, Fluo-4 fluorescence ratio; stronger effect = higher value | AID 624114 | 4,000 compounds, 0.4% hits;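 active = calcium fluorescence ratio, averaged over duplicates, at least 3 SD of the buffer-well ratio, meaning a nonspecific response in receptor-free cells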;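 note: untransfected parental HEK293 lacking MrgX1 used as counterscreen for MrgX1 allosteric activators; fluorescence change taken during the second addition on a kinetic imager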
HEK293 Ca cntr2: MrgX1 activator counter-screen hit in parental HEK293 cells; fluorescence ratio F(max-min)/F0 at 10 µM; 4,000 compounds, 8.7% hits; shares compounds with MrgX1 antagonist; Fluo-4 calcium fluorescence (FDSS); stronger effect = higher value;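 active = calcium fluorescence ratio at least three times the spread of buffer wells, meaning a non-specific response in parental cells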
* = called active by the depositor; i = inactive; . = not tested or not shown.

SMILES	MrgX1 agonist	RGS4 pot	MrgX1 antagonist	MrgX1 PAM	RGS4 inh	MrgX1 ant reconf	HEK293 Ca flux	HEK293 Ca counter	HEK293 Ca cntr2
Cc1cc2nc(C(C)(C)C)cc(N)n2n1	i	i	i	i	i	.	.	.	.
CC(=O)c1ccccc1OC(=O)CCN1C(=O)C2C3C=CC(C4CC34)C2C1=O (stereo unspecified)	i	i	-4.54*	i	i	i	i	i	i
Cc1csc(Sc2nc3c(c(=O)[nH]c(=O)n3C)n2Cc2ccccc2Cl)n1	i	i	-8.75*	i	i	i	i	i	i
Fc1ccc(OCCOCCN2CCCC2)cc1	i	i	i	i	i	.	.	.	.
O=C(/C(=C(\[O-])c1ccccc1)[n+]1ccc2ccccc2c1)c1ccccc1	i	i	i	i	i	.	.	.	.
Cc1cccc(NC(=S)NC(=O)c2oc3ccccc3c2C)n1	i	i	i	i	i	.	.	.	.
CC(=O)N1CCSc2ccc(S(=O)(=O)NCCc3ccc(Cl)cc3)cc21	i	i	-4.96*	i	i	i	i	i	i
c1ccc(-c2ccccc2-c2nc(-c3ccncc3)no2)cc1	i	i	-4.72*	i	i	i	i	i	i
O=c1[nH]c(CO)nc2c1oc1ccccc12	i	i	-6.74*	i	i	i	i	i	i
CCN1/C(=C/c2ccc3ccccc3[n+]2CC)C=Cc2ccccc21	i	-9.21*	-13.4*	i	i	i	.	.	.
Cc1cccc(-c2nc(CSCC(=O)N3CCN(c4ccccn4)CC3)c(C)o2)c1	i	i	-8.03*	i	i	58.1%*	i	i	i
C=CCNC(=O)C(=O)c1c(-c2ccccc2)[nH]c2ccccc12	i	i	i	i	i	.	.	.	.
CC(C)c1ccccc1NC(=O)COC(=O)Cc1c[nH]c2ccccc12	i	i	-18.6*	i	i	i	i	i	i
CCOC(=O)c1ccc(-n2[nH]c(-c3ccccc3)cc2=O)cc1	i	i	-5.85*	i	i	71.3%*	i	i	i
CCc1ccc(NC(=O)NCc2cccnc2)cc1	i	i	i	i	i	.	.	.	.
Cc1cc2ccccc2n1CCNC(=O)C1CC1	i	i	-5.99*	i	i	i	i	i	i
CCCn1c(N2CCN(C(=O)N3CCCCC3)CC2)nc2ccccc21	i	i	-6.16*	i	i	i	i	i	i
COc1ccc(-c2nc3ccccc3nc2-c2ccccc2)cc1OC	i	i	i	i	i	.	.	.	.
CC(=O)Nc1ccc(NC(=O)CSc2nnc(NC(=O)C3CC(=O)N(c4ccc(F)cc4)C3)s2)cc1 (stereo unspecified)	i	i	i	i	i	.	.	.	.
COc1cccc(CN2CCC(C(=O)N3CCN(c4ccccc4F)CC3)CC2)c1OC	i	i	-9.2*	i	i	i	i	i	i
O=C(c1ccco1)N1CCN(C(=O)c2ccccc2Oc2ccccc2)CC1	i	i	-4.63*	i	i	79.5%*	i	i	i
COC(=O)c1ccccc1NC(=O)c1cc2sccc2n1C	i	i	-7.32*	i	i	84.7%*	i	i	i
CC(C)(C)n1nnnc1C(c1cc2cc3c(cc2[nH]c1=O)OCO3)N1CCN(c2ccccc2)CC1 (stereo unspecified)	i	i	-6.96*	i	i	i	i	i	i
Cc1nc2sc(C(c3ccco3)N3CCN(C(c4ccccc4)c4ccccc4)CC3)c(O)n2n1 (stereo unspecified)	i	i	i	i	i	.	.	.	.
CCc1cc(C(=O)N/N=C/c2ccc(OC)cc2)c2ccccc2n1	i	i	i	i	i	.	.	.	.
SMILES	MrgX1 agonist	RGS4 pot	MrgX1 antagonist	MrgX1 PAM	RGS4 inh	MrgX1 ant reconf	HEK293 Ca flux	HEK293 Ca counter	HEK293 Ca cntr2
Cc1cc(NC(=S)Nc2cccnc2)ccc1Br	i	i	-5.24*	i	i	85.6%*	i	i	i
Cc1ccc(S(=O)(=O)N2CCCC2CNC(=O)C(=O)NCc2ccccn2)cc1 (stereo unspecified)	i	i	-7.09*	i	i	i	i	i	i
NS(=O)(=O)c1cccc(NC(=O)Nc2ccc(Cl)cc2)c1	i	i	-6.26*	i	i	82.9%*	i	i	i
Cc1oc(-c2cc3c(cc2Cl)OCO3)nc1CN1CCCC1c1ccc(F)cc1 (stereo unspecified)	i	i	i	i	i	.	.	.	.
COc1ccc([N+](=O)[O-])cc1N(CC(=O)NC1CCCCC1)S(C)(=O)=O	i	i	i	i	i	.	.	.	.
O=C(O)CN1C(=O)/C(=C\c2cccc(OCc3ccccc3)c2)SC1=S	i	i	i	i	i	.	.	.	.
O=C(Nc1ccccc1)Nc1ccccc1-n1ccnc1	i	i	i	i	i	.	.	.	.
O=C(CCC1CCCC1)NCCCN1CCOCC1	i	i	-6.94*	i	i	i	i	i	i
CCOc1ccccc1N1CCN(C(=O)CCCN2C(=O)c3cccc4cccc(c34)C2=O)CC1	i	i	-5.47*	i	i	i	i	i	i
Cn1c(-c2ccc(CN3CCCCC3)o2)nc2ccccc21	i	i	-5.31*	i	i	i	i	i	i
O=C(c1ccc(Cl)cc1)n1c(NCc2ccccc2)n[nH]c1=S	i	i	i	i	i	.	.	.	.
N#CCSc1nnc(C2CCCCC2)n1Cc1ccccc1	i	i	-7.1*	i	i	i	i	i	i
